The source of these data is ChEMBL document CHEMBL2157989, “Synthesis and biological evaluation of antibody conjugates of phosphate prodrugs of cytotoxic DNA alkylators for the targeted treatment of cancer” (J Med Chem, 2012).

A short description of data set [1]: Solubility of the compound in 10% DMA and 90% buffer at pH 7 at 1.5 mg sonicated for 45 mins followed by centrifugation for 45 mins by UV/Vis spectroscopy. The data set is classed as physicochemical. The gist of the method:
(§1)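 About 1.5 mg of compound is sonicated for 45 min in pH 7.0 buffer containing 10% or 20% DMA, then centrifuged at 1400g for 45 min. Supernatant concentration is read by UV/vis at 340 nm. ε at pH 7.0 is 41500 M⁻¹ cm⁻¹ for DC1–SR₂ compounds and 34500 M⁻¹ cm⁻¹ for phosphate prodrugs.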

In data set [2] the test system is Ramos. As to the kind of experiment: Cytotoxicity against human Ramos cells assessed as cell survival after 72 hrs by clonogenic assay. The data set is classed as functional, cell-based. The method in brief: (§2)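 Cells were kept in RPMI 1640 with 10% heat-inactivated FBS at 37 °C and 6% CO₂. They were plated at 1000–5000 cells/well and exposed to 0–3 nM test agent for 72 h. Medium was then replaced and colonies grew for 7–10 days in total after plating. Colonies were fixed and stained with 0.2% crystal violet in 10% formalin/PBS, then counted. Surviving fraction = colonies in treated wells / colonies in control wells; IC₅₀ was taken from this.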

Data set [3] can be described thus: Solubility in DMA at 1.5 mg sonicated for 45 mins followed by centrifugation for 45 mins by UV/Vis spectroscopy. The data set is classed as physicochemical. The following applies: 0.75 h. The gist of the method: (§3)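 Solid compound (~1.5 mg) in the stated solvent was sonicated 45 min, then centrifuged at 1400g for 45 min. The supernatant concentration was read by UV/vis at 340 nm, using ε = 41500 M⁻¹ cm⁻¹ for the free phenols and 34500 M⁻¹ cm⁻¹ for the phosphate prodrugs (pH 7.0 values).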

Data set [4] is described as follows: Solubility in toluene at 1.5 mg sonicated for 45 mins followed by centrifugation for 45 mins by UV/Vis spectroscopy. The data set is classed as physicochemical. To be noted: 0.75 h. The method in brief:
as §3

Data set [5] can be described thus: Solubility in dioxane at 1.5 mg sonicated for 45 mins followed by centrifugation for 45 mins by UV/Vis spectroscopy. The data set is classed as physicochemical. To be noted: 0.75 h.
A short description of data set [6]: Solubility in methanol at 1.5 mg sonicated for 45 mins followed by centrifugation for 45 mins by UV/Vis spectroscopy. Format: physicochemical. The following applies: 0.75 h. The method in brief:
as §3

The nature of data set [7]: Solubility in acetone at 1.5 mg sonicated for 45 mins followed by centrifugation for 45 mins by UV/Vis spectroscopy. Format: physicochemical. To be noted: 0.75 h.
A short description of data set [8]: Solubility in THF at 1.5 mg sonicated for 45 mins followed by centrifugation for 45 mins by UV/Vis spectroscopy. The data set is classed as physicochemical. To be noted: 0.75 h.
Data set [9] in a line: Solubility in dichloromethane at 1.5 mg sonicated for 45 mins followed by centrifugation for 45 mins by UV/Vis spectroscopy. The following applies: 0.75 h. Format: physicochemical.
Data set [10] can be described thus: Solubility of the compound in 100% buffer at pH 7 at 1.5 mg sonicated for 45 mins followed by centrifugation for 45 mins by UV/Vis spectroscopy. Format: physicochemical.
A short description of data set [11]: Solubility in water at 1.5 mg sonicated for 45 mins followed by centrifugation for 45 mins by UV/Vis spectroscopy. The data set is classed as physicochemical. The following applies: 0.75 h. The gist of the method: as §3
Data set [12] has as its system COLO 205. Kind of data set: Cytotoxicity against human COLO205 cells assessed as cell survival after 72 hrs by clonogenic assay. Format: functional, cell-based. The following applies: COLO 205, 72 h. The gist of the method: as §2
Data set [13] in a line: Solubility of the compound in 5% DMA and 95% buffer at pH 7 at 1.5 mg sonicated for 45 mins followed by centrifugation for 45 mins by UV/Vis spectroscopy. The data set is classed as physicochemical. The gist of the method: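 For buffers with 5% or less DMA, a 50 mM stock of compound in DMA is diluted 20–100 times into pH 7.0 buffer. It is then sonicated for 45 min and centrifuged at 1400g for 45 min. Supernatant is quantified by UV/vis at 340 nm, with ε of 41500 (DC1–SR₂ compounds) or 34500 M⁻¹ cm⁻¹ (phosphate prodrugs).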

Data set [14] in a line: Solubility in ethanol at 1.5 mg sonicated for 45 mins followed by centrifugation for 45 mins by UV/Vis spectroscopy. Format: physicochemical. To be noted: 0.75 h. The method in brief:
as §3

Data set [15] can be described thus: Cytotoxicity against human NAMALWA cells assessed as cell survival after 72 hrs by clonogenic assay. The following applies: NAMALVA. The data set is classed as functional, cell-based. The method in brief:
as §2

Data set [16] is described as follows: Solubility of the compound in 20% DMA and 80% buffer at pH 7 at 1.5 mg sonicated for 45 mins followed by centrifugation for 45 mins by UV/Vis spectroscopy. Format: physicochemical. The method in brief:
as §1

The test system of data set [17] is HL-60. As to the kind of experiment: Cytotoxicity against human HL60 cells assessed as cell survival after 72 hrs by clonogenic assay. Format: functional, cell-based. The following applies: HL-60, 72 h. The method in brief:
as §2

The nature of data set [18]: Solubility in chloroform at 1.5 mg sonicated for 45 mins followed by centrifugation for 45 mins by UV/Vis spectroscopy. To be noted: 0.75 h. Format: physicochemical. The method in brief: as §3
Data set [19] in a line: Solubility in DMSO at 1.5 mg sonicated for 45 mins followed by centrifugation for 45 mins by UV/Vis spectroscopy. The data set is classed as physicochemical. To be noted: 0.75 h. The gist of the method: as §3
The nature of data set [20]: Solubility in ethyl acetate at 1.5 mg sonicated for 45 mins followed by centrifugation for 45 mins by UV/Vis spectroscopy. The following applies: 0.75 h. The data set is classed as physicochemical. The method in brief: as §3
Data set [21] can be described thus: Solubility in hexane at 1.5 mg sonicated for 45 mins followed by centrifugation for 45 mins by UV/Vis spectroscopy. The data set is classed as physicochemical. The following applies: 0.75 h. The method in brief:
as §3

Data set [22] can be described thus: Solubility in DMF at 1.5 mg sonicated for 45 mins followed by centrifugation for 45 mins by UV/Vis spectroscopy. Format: physicochemical. The following applies: 0.75 h. The gist of the method: as §3

Values after ≈ are worked out from the molar mass of the structure shown. Some results are limits rather than exact numbers.

As a reminder, the solubility is how much of the substance goes into solution per volume. The term IC50 denotes the concentration at which inhibition is half-maximal. Take `CSSCCC(=O)Nc1ccc2[nH]c(C(=O)Nc3ccc4[nH]c(C(=O)N5C[C@@H](CCl)c6c5cc(O)c5ccccc65)cc4c3)cc2c1`: the solubility at 0.75 h was 1 µM (≈ 0.684 µg/mL) in [1], below 0.1 µM in [10], below 1 µM in data set [13] and 3 µM (≈ 2.05 µg/mL) in data set [16]. The IC50 in [2] stood at 0.022 nM; in data set [12] it was 0.25 nM; in data set [15], 0.01 nM; in data set [17] it was 0.032 nM. The solubility entry in data set [3] is on record as “soluble”; in data set [4] it was “Insoluble”; in data set [5], “soluble”; in data set [6], “Insoluble”; in [7] it was “soluble”; in data set [8], “soluble”. Further, the solubility entry in [9] was “Insoluble”; in data set [11], “Insoluble”; in [14] it was “Insoluble”; in data set [18] it was “Insoluble”; in [19] it was “soluble”; in [20] it was “Insoluble”. The solubility entry is reported as “Insoluble” in data set [21] and “soluble” in data set [22].

Consider `CSSC(C)(C)CCC(=O)Nc1ccc2[nH]c(C(=O)Nc3ccc4[nH]c(C(=O)N5C[C@@H](CCl)c6c5cc(O)c5ccccc65)cc4c3)cc2c1`, for which the solubility at 0.75 h in data set [1] is 1 µM (≈ 0.726 µg/mL); in data set [10], below 0.1 µM; in data set [13], below 1 µM; in [16], 3 µM (≈ 2.18 µg/mL). Further, the IC50 in data set [2] is 0.018 nM; in data set [12] it was 0.22 nM; in data set [15], 0.021 nM; in data set [17], 0.025 nM. In addition, the solubility entry is reported as “soluble” in [3]; “Insoluble” in data set [4]; “soluble” in data set [5]; “Insoluble” in data set [6]; “soluble” in data set [7]; “soluble” in [8]. In addition, the solubility entry in [9] is listed as “Insoluble”; in [11] it was “Insoluble”; in data set [14] it was “Insoluble”; in [18] it was “Insoluble”; in data set [19] it was “soluble”; in [20] it was “Insoluble”. Besides, the solubility entry in [21] is “Insoluble”; in data set [22], “soluble”.
